Screens (PubChem BioAssay)
This excerpt belongs to a sample that is enriched for hits.
INS promoter act = TRM-6 insulin promoter activation; AID 1296; activation, % at 2 µM; TRM-6 cells (human fetal islet line), insulin promoter eGFP reporter, imaging; plate-scaled: unstimulated 0, stimulated control 100; hit rate 0.81% among 130,000;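 active = activation at 2 µM above a set limit, confirmed on inspection of the cell images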;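 also: share of cells whose green reporter signal exceeds an intensity cutoff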
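System – TRM-6 insulin promoter–eGFP reporter cells · Probe or stimulus – 0.75 µM tamoxifen as reporter inducer · Dosing – single-point 2 µM compound dose · Incubation – tamoxifen pre-incubation 15 h overnight, then compound exposure 48 h at 37 °C · Measured by – fixed-cell fluorescence microscopy, eGFP plus Hoechst · Evaluation – percent GFP-positive cells normalized to per-plate controls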
* = called active by the depositor.

SMILES | INS promoter act
COc1ccc(OC)c(C(=O)c2ccccc2)c1 | -81
O=c1c(-c2ccco2)[n+]([O-])c2ccccc2n1OCc1ccccn1 | -5
CCN1C(=O)CC(C(=O)OC)=C1C | 6
Cc1ccc2c(n1)CC(C)(C)C/C2=N\O | -90
CC(C(=O)Nc1cccc(Br)c1)c1ccc([N+](=O)[O-])cc1 (configuration not stated) | -7
Cc1csc(NC(=O)C(NS(=O)(=O)c2ccc(Br)s2)c2ccccc2)n1 (configuration not stated) | 0
COc1ccc(-c2c(C)nn(-c3ccccc3)c2N)cc1 | 0
CC/C(C)=C1\SC(N2CCOCC2)=NC1=O | 3
CCOC(=O)C1C(=O)CC(C)(O)C(C(=O)OCC)C1c1ccc(C)s1 (configuration not stated) | 8
COc1cc(/C=N/Nc2snc(SC)c2C#N)ccc1O | 2
Cc1ccc(S(=O)(=O)Nc2cccc3c2CCCC3)cc1 | 3
O=C(Nc1ccc(C(F)(F)F)cc1)c1cc(S(=O)(=O)NCC2COc3ccccc3O2)ccc1F (configuration not stated) | -7
O=C(CN1CCCCC1)NCCNc1ccc(C(F)(F)F)cc1[N+](=O)[O-] | -9
CCC(CO)n1cnnc1-c1ccncc1 (configuration not stated) | -7
O=C1CCC(C(=O)Nc2cccc(Oc3ccccc3)c2)=NN1 | 9
CC(=O)N1CCCc2cc(S(=O)(=O)N3CCC(C)CC3)ccc21 | 0
CCC1(CC)C(=O)NC(=O)NC1=Nc1cccc(OC)c1 | 168*
COc1ccc(NS(=O)(=O)c2cc(NC(=O)c3cccc(OCc4c(C)noc4C)c3)ccc2OC)cc1 | 0
CCOC(=O)C1CCN(C(=O)COc2ccc(Cl)cc2)CC1 | 0
O=S1(=O)CCN(OCc2ccc(Cl)cc2)CC1 | -7
COc1ccc(N2CCN(S(=O)(=O)c3cccs3)CC2)cc1 | 500*
O=C1C(Cl)=C(NCC2CCCO2)C(=O)N1CCc1ccccc1 (configuration not stated) | 608*
CC(C)(C)OC(=O)N1CCCC1C(=O)NCCc1ccccc1 (configuration not stated) | 9
CCN1C(=O)/C(=c2/s/c(=C3\SC(C)=C(C)N3CC)c(=O)n2CC)N(c2ccccc2)C1=S | 369
COC(=O)c1cn(NC(=O)c2cccc(F)c2)c(=O)c2ccccc12 | -6
SMILES | INS promoter act
O=C(CC1NCCc2ccccc21)Nc1ccccc1 (configuration not stated) | 7
CCOc1ccc(NC(=S)NCC(c2cccnc2)N2CCOCC2)cc1 (configuration not stated) | -7
O=C(O)CCCC(=O)N1N=C(c2ccccc2)CC1c1ccc2nccnc2c1 (configuration not stated) | -7
CC(C)OCCCNC(=O)c1ccccc1Oc1ccccc1 | 346
CCC(CC)C(=O)Nc1cccc(C(=O)Nc2nccs2)c1 | 76*
COC(=O)c1ccc(Oc2nc(Nc3ccccc3)nc(N(C)C)n2)cc1 | 585*
COCCNC(=O)COC(=O)/C=C/c1cnc2ccccc2n1 | 9
Cc1ccc(NC(=O)CSc2nnc(-c3n[nH]c4ccccc34)n2-c2ccccc2)c(C)c1 | 9
COc1ccc(NC(=S)NCCSc2ccc(Cl)cc2)c(OC)c1 | -9
COc1ccc2c(C)cc(SCC(=O)Nc3ccc(Cl)cn3)nc2c1 | 7
Cc1ccc(-c2nnn(CC(=O)N(c3ccccc3)C(C(=O)NC(C)(C)C)c3cccs3)n2)o1 (configuration not stated) | 100
Nc1ccc2c3c(cccc13)C(=O)N(c1ccccc1)C2=O | 165
Cc1cc(C)c(S(=O)(=O)NCC(=O)NCc2ccco2)c(C)c1 | 0
Cc1ccc(S(=O)(=O)NC2=NCN(C3CCCCC3)CN2)cc1 | 125*
O=C(N/N=C/C=C/c1ccccc1)c1ccc(Br)cc1 | 10
CCC(C)(C)NC(=O)C(c1cccn1C)N(C(=O)Cn1nnc2ccccc21)c1ccc(OC)cc1OC (configuration not stated) | 170
Cc1cc(C)cc(NC(=S)NCc2ccc3c(c2)OCO3)c1 | -2
CCOC(=O)c1cccc(NC(=O)CSc2nnc(-c3cccnc3)n2CC)c1 | 81*
CCOc1ccc2c(c1)/C(=C(\C(Cl)=C(Cl)Cl)[N+](=O)[O-])N2 | 376*
O=C1c2ccccc2C(=O)c2c1oc(C(F)(F)F)c2C(=O)c1ccccc1 | 0
Cc1ccc(C(=O)N(Cc2ccccc2)C(C)(C)C)cc1C | -7
CC(=O)N(c1ccc2oc(=O)sc2c1)S(=O)(=O)c1cccs1 | 0
CC(/C=C/c1ccccc1)=N\NC(=O)c1ccc(Br)cc1 | 389*
CCOc1ccc(C(=O)N(Cc2ccc(OC)cc2)Cc2cc3cc(OC)ccc3[nH]c2=O)cc1 | -9
CCCCn1nnnc1SCC(=O)NCc1ccccc1 | 267
SMILES | INS promoter act
COc1ccc(-c2nnc(SCCC(=O)O)n2-c2ccccc2)cc1 | 486*
COn1c(=O)c(-c2cccs2)[n+]([O-])c2ccccc21 | 87*
COc1ccc(C(=O)NCCSCc2ccccc2)cc1OC | 8
CCN(CCCNC(=O)C1CCC(=O)N1C(C)C)c1cccc(C)c1 (configuration not stated) | 3
CCCN1C(=O)c2ccc(C(=O)Nc3nccs3)cc2C1=O | 475*
Cc1[nH]c2ccccc2c1[C@H]1[C@@H](CC#N)C1(C)C | -5
COc1ccc(C2(C(=O)Nc3ccc(C(=O)O)cc3)CCOCC2)cc1 | -95
CCN(CC)CCCN1C(=O)C(=O)/C(=C(/O)c2ccc3c(c2)OCCO3)C1c1ccco1 (configuration not stated) | -6
Cc1cccc(C(=O)NC(=S)Nc2ccc(N3CCOCC3)cc2)c1 | 8
N#Cc1c(Sc2ncc(C(F)(F)F)cc2Cl)nsc1C/C=N\OCc1ccccc1Br | 3
Cc1cc(C)cc(CC(Cc2nc3ccccc3[nH]2)c2nc3ccccc3[nH]2)c1 (configuration not stated) | -4
CCOc1ccc(S(=O)(=O)NCC(=O)N(C)Cc2cccnc2)cc1 | 79*
CCOC(=O)/C(C#N)=C\c1cccnc1 | 7
Cc1ccc(-c2ccc(=O)n(CC(=O)N3CCN(c4cc(Cl)ccc4C)CC3)n2)cc1 | -9
O=C(c1ccc(Cn2c(=S)[nH]c3cc4c(cc3c2=O)OCO4)cc1)N1CCN(c2ncccn2)CC1 | 7
CC1CN(C(=S)NC(=O)c2ccco2)CC(C)O1 (configuration not stated) | -3
CSc1ccccc1-c1nnc(-c2ccccc2)o1 | 9
S=c1[nH]nc(CSc2nc3ccccc3s2)n1C1CCCCC1 | 0
Cc1ccccc1NC(=O)COc1ccc(Br)cc1C | 431*
Cc1cc(C)cc(Oc2ccccc2/C=N\O)c1 | 223*
Cc1ccc(CNC(=O)CSc2nc3ccsc3c(=O)n2NC(=O)c2ccccc2)cc1 | 5
COc1ccc(/C=N/NC(=O)CC2N=C(Cc3ccccc3)NNC2=O)cc1OC (configuration not stated) | 7
Cc1sc(NC(=O)C(C)C)c(C(=O)Nc2ccccc2)c1C | -4
COc1ccc(-c2ccc3c(n2)sc2c(=O)[nH]c(=O)[nH]c23)cc1OC | 136
O=C(NCc1ccco1)C1CCCN1S(=O)(=O)c1ccc2ccccc2c1 (configuration not stated) | -6
Cc1ccnc(SCC(=O)c2ccc(Br)cc2)c1C#N | -61
CN(C)S(=O)(=O)c1cc(NC(=O)COC(=O)CCSc2ccc(Cl)cc2)ccc1Cl | -8
C=CCn1c(SCC(=O)Nc2ccc(C(=O)OC(C)C)cc2)nnc1-c1cccs1 | 0
CCCCNC(=O)C(C#N)c1nc2ccccc2nc1N1CCN(c2ccccc2F)CC1 (configuration not stated) | 20
Oc1ccc(-c2csc(-c3ccccc3)n2)cc1O | 7
